# In PMC8712509 (International Journal of Nanomedicine, 2021):
# Assays:
# SGC-7901 cells = experiment: Cytotoxicity assay; format: cell-based, Human; details: SGC-7901, MTT, n=3
# Method in brief: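 SGC-7901 cells were grown in RPMI-1640 with 10% FBS, 1% penicillin and 1% streptomycin at 37°C, 5% CO2. Log-phase cells were seeded in triplicate at 1.0×10^4 cells/well overnight. Free drug or liposomal test formulations (1.0–100.0 µg/mL drug) were added for 24, 48 or 72 h. MTT (5.0 mg/mL stock) was added for 4 h, then DMSO, and OD read at 490 nm. IC50 was derived from viability.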
# [1] = Pharmacokinetics in plasma; format: in vivo; details: ICR mice, single 10.0 mg/kg iv
# [2] = Biodistribution in major organs; format: in vivo; details: ICR mice, single 10.0 mg/kg iv
smiles,measurement,setting,value
"O=C1[O][Pt]2([NH][C@@H]3CCCC[C@H]3[NH]2)[O]C1=O (relative stereo) [OXA, (1R-trans)-(1,2-cyclohexanediamine-N,N’)[oxalic acid (2-)-O,O’] platinum]",IC50,SGC-7901 cells; 48 h,15.87 ± 0.27 µg/mL
same,IC50,SGC-7901 cells; 72 h,14.17 ± 0.14 µg/mL
same,last time at which OXA was detectable in plasma (undetectable after),[1],8 h
same,plasma concentration of OXA,[1]; 0.08 h,28.59 ± 0.92 µg/mL
same,plasma concentration of OXA,[1]; 0.17 h,25.03 ± 0.32 µg/mL
same,plasma concentration of OXA,[1]; 0.50 h,4.49 ± 0.35 µg/mL
same,plasma concentration of OXA,[1]; 1 h,3.20 ± 0.10 µg/mL
same,plasma concentration of OXA,[1]; 2 h,2.86 ± 0.24 µg/mL
same,plasma concentration of OXA,[1]; 4 h,1.99 ± 0.12 µg/mL
same,plasma concentration of OXA,[1]; 6 h,1.50 ± 0.70 µg/mL
same,plasma concentration of OXA,[1]; 8 h,0.64 ± 0.11 µg/mL
same,CL,"[1]; plasma, n=3",0.332 ± 0.090 L/h/kg
same,CLz,"[1]; plasma, n=3",0.351 ± 0.013 L/h/kg
same,K10,"[1]; plasma, n=3",1.319 ± 0.250 h⁻¹
same,K12,"[1]; plasma, n=3",5.632 ± 0.360 h⁻¹
same,K21,"[1]; plasma, n=3",0.828 ± 0.070 h⁻¹
same,MRT(0-t),"[1]; plasma, n=3",2.535 ± 0.520 H
same,MRT(0-∞),"[1]; plasma, n=3",4.319 ± 0.130 H
same,T1/2z,"[1]; plasma, n=3",4.995 ± 0.360 H
same,Tmax,"[1]; plasma, n=3",0.250 ± 0.015 H
same,t1/2α,"[1]; plasma, n=3",0.215 ± 0.077 H
same,t1/2β (elimination half-life),"[1]; plasma, n=3",3.214 ± 0.420 H
same,OXA concentration in heart,[2]; 0.5 h,8.59 ± 0.06 µg/g
same,OXA concentration in kidneys,[2]; 0.5 h,8.73 ± 0.45 µg/g
same,OXA concentration in liver,[2]; 0.5 h,14.00 ± 0.30 µg/g
same,OXA concentration in lungs,[2]; 0.5 h,4.60 ± 0.13 µg/g
same,OXA concentration in spleen,[2]; 0.5 h,14.27 ± 0.44 µg/g
same,OXA concentration in heart,[2]; 1 h,10.27 ± 0.44 µg/g
same,OXA concentration in kidneys,[2]; 1 h,4.02 ± 0.61 µg/g
same,OXA concentration in liver,[2]; 1 h,12.49 ± 0.56 µg/g
same,OXA concentration in lungs,[2]; 1 h,3.70 ± 0.22 µg/g
same,OXA concentration in spleen,[2]; 1 h,13.40 ± 0.80 µg/g
same,OXA concentration in heart,[2]; 2 h,6.79 ± 0.40 µg/g
same,OXA concentration in kidneys,[2]; 2 h,2.85 ± 0.27 µg/g
same,OXA concentration in liver,[2]; 2 h,12.50 ± 0.58 µg/g
same,OXA concentration in lungs,[2]; 2 h,4.35 ± 0.63 µg/g
same,OXA concentration in spleen,[2]; 2 h,13.21 ± 0.22 µg/g
same,OXA concentration in heart,[2]; 4 h,5.55 ± 0.45 µg/g
same,OXA concentration in kidneys,[2]; 4 h,2.36 ± 0.70 µg/g
same,OXA concentration in liver,[2]; 4 h,10.91 ± 1.56 µg/g
same,OXA concentration in lungs,[2]; 4 h,4.98 ± 0.18 µg/g
same,OXA concentration in spleen,[2]; 4 h,10.35 ± 1.53 µg/g
same,OXA concentration in heart,[2]; 6 h,4.22 ± 0.14 µg/g
same,OXA concentration in kidneys,[2]; 6 h,2.84 ± 0.25 µg/g
same,OXA concentration in liver,[2]; 6 h,8.87 ± 0.40 µg/g
same,OXA concentration in lungs,[2]; 6 h,4.54 ± 0.90 µg/g
same,OXA concentration in spleen,[2]; 6 h,10.56 ± 0.56 µg/g
same,OXA concentration in heart,[2]; 8 h,3.26 ± 0.34 µg/g
same,OXA concentration in kidneys,[2]; 8 h,2.65 ± 0.12 µg/g
same,OXA concentration in liver,[2]; 8 h,7.06 ± 0.44 µg/g
same,OXA concentration in lungs,[2]; 8 h,3.94 ± 0.12 µg/g
same,OXA concentration in spleen,[2]; 8 h,4.81 ± 0.33 µg/g
same,"AUC(0-t), heart",[2]; n=3,48.080 ± 1.690 µg·h/g
same,"AUC(0-t), kidneys",[2]; n=3,27.380 ± 1.870 µg·h/g
same,"AUC(0-t), liver",[2]; n=3,87.870 ± 1.360 µg·h/g
same,"AUC(0-t), lungs",[2]; n=3,34.130 ± 1.960 µg·h/g
same,"AUC(0-t), spleen",[2]; n=3,118.170 ± 4.560 µg·h/g
same,"AUC(0-∞), heart",[2]; n=3,68.591 ± 5.210 µg·h/g
same,"AUC(0-∞), kidneys",[2]; n=3,69.442 ± 5.640 µg·h/g
same,"AUC(0-∞), liver",[2]; n=3,161.538 ± 3.960 µg·h/g
same,"AUC(0-∞), lungs",[2]; n=3,106.955 ± 9.140 µg·h/g
same,"AUC(0-∞), spleen",[2]; n=3,128.580 ± 9.360 µg·h/g
same,"MRT, heart",[2]; n=3,5.574 ± 0.980 h
same,"MRT, kidneys",[2]; n=3,16.594 ± 2.220 h
same,"MRT, liver",[2]; n=3,9.330 ± 1.020 h
same,"MRT, lungs",[2]; n=3,17.707 ± 1.990 h
same,"MRT, spleen",[2]; n=3,5.990 ± 0.230 h
